Data taken from ChEMBL document CHEMBL3286196 (J Med Chem, 2014).
Activity calls are given as the source filed them. No cut-off for these calls is given here.

Columns and labels:
Rattus norvegicus = species on record: Rattus norvegicus; test: Binding affinity to NADPH-reduced rat recombinant wild type TrxR after 30 mins by SDS-PAGE
Procedure, shortened: (§1)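 Proteins were reduced, then incubated with the labelling compound for 30 min at room temperature. Samples were separated by SDS-PAGE. The gel was imaged by fluorescence and then stained with Coomassie Blue.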

[1] = tested on: T1, Thioredoxin reductase 1, cytoplasmic (Rattus norvegicus), O89049 [U498C]; test: Binding affinity to NADPH-reduced rat recombinant TrxR1 U498C mutant after 30 mins by SDS-PAGE; procedure, shortened: as §1
T1 sequence (whole entry): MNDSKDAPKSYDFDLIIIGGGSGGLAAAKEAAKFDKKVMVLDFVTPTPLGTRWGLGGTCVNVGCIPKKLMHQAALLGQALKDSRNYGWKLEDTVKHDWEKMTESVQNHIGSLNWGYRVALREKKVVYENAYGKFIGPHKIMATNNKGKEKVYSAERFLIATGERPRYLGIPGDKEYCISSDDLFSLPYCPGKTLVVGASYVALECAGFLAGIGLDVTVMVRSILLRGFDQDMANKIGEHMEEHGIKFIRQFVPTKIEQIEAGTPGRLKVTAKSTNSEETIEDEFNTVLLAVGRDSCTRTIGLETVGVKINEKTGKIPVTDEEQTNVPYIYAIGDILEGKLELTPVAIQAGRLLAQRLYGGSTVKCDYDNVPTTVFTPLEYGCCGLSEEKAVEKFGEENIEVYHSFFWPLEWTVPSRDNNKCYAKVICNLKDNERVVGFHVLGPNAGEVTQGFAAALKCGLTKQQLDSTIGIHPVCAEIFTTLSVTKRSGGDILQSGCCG

HepG2 = test: Cytotoxicity against human HepG2 cells assessed as inhibition of proliferation after 48 hrs by MTT assay; type: functional, cell-based; conditions: HepG2, 48 h
[2] = Cytotoxicity against human […] cells assessed as inhibition of proliferation after 48 hrs by MTT assay; type: functional, cell-based
HL-60 [3] = test: Cytotoxicity against human HL60 cells assessed as inhibition of proliferation after 72 hrs by MTT assay; type: functional, cell-based; conditions: HL-60, 72 h
HeLa = test: Cytotoxicity against human HeLa cells assessed as inhibition of proliferation after 48 hrs by MTT assay; type: functional, cell-based
HL-60 [4] = test: Cytotoxicity against human HL60 cells assessed as inhibition of proliferation after 48 hrs by MTT assay; type: functional, cell-based; conditions: HL-60, 48 h

SMILES | Activity (Rattus norvegicus) | Activity [1] | IC50 (HepG2) | IC50 [2] | IC50 (HL-60 [3]) | IC50 (HeLa) | IC50 (HL-60 [4])
Nc1ccc2c3c(cccc13)C(=O)N(CCCCCC(=O)Nc1ccc([As](O)O)cc1)C2=O | Active | Active |  |  |  |  | 
Nc1ccc2c3c(cccc13)C(=O)N(CCCCCC(=O)Nc1ccc([As]3SCCCS3)cc1)C2=O | inactive | Active |  |  |  |  | 
Nc1ccc([As](=O)(O)O)cc1 [ARSANILIC ACID] |  |  | > 10 µM | > 10 µM | > 10 µM | > 10 µM | > 10 µM
O=[As][As+](=O)[O-] (centres undefined) [ARSENIC TRIOXIDE] |  |  | > 10 µM | > 10 µM | 5.7 µM | > 10 µM | 6.5 µM
